Compound activity deposited in PubChem by several laboratories.
HCV core dimer: HCV core protein dimerization inhibition. TR-FRET GST/Flag-core106 dimerization, 1536-well. inhibition, % at 5 µM. actives 0.33% (n = 300,000). AID 1899;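 active means inhibition above the mean of all tested compounds plus 3 SD, set per screening campaign, cut at about 45% in these data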
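Test system: GST/Flag-tagged HCV core106 proteins; Medium: KF-containing HEPES buffer, pH 7.45, DTT, CHAPS, BSA; Times: compound-protein-antibody incubation 4 h at 22.5 °C; Detection: TR-FRET 671 and 617 nm emission; Benchmarks: wells lacking GST-core106 and wells with excess unlabelled core106.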
NRP1-CendR mod: NRP-1/CendR interaction modulation | FAM-RPARPAR peptide binding to NRP-1, fluorescence polarization | inhibition, % at 25 µM | actives 0.85% (n = 360,000) | AID 602438;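 active means inhibition or corrected inhibition above about 18%, plus a signal ratio from 0.5 to 1.5, limit read from the data, passing the limit was not always enough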
Target sequence (O14786 whole entry, looked up): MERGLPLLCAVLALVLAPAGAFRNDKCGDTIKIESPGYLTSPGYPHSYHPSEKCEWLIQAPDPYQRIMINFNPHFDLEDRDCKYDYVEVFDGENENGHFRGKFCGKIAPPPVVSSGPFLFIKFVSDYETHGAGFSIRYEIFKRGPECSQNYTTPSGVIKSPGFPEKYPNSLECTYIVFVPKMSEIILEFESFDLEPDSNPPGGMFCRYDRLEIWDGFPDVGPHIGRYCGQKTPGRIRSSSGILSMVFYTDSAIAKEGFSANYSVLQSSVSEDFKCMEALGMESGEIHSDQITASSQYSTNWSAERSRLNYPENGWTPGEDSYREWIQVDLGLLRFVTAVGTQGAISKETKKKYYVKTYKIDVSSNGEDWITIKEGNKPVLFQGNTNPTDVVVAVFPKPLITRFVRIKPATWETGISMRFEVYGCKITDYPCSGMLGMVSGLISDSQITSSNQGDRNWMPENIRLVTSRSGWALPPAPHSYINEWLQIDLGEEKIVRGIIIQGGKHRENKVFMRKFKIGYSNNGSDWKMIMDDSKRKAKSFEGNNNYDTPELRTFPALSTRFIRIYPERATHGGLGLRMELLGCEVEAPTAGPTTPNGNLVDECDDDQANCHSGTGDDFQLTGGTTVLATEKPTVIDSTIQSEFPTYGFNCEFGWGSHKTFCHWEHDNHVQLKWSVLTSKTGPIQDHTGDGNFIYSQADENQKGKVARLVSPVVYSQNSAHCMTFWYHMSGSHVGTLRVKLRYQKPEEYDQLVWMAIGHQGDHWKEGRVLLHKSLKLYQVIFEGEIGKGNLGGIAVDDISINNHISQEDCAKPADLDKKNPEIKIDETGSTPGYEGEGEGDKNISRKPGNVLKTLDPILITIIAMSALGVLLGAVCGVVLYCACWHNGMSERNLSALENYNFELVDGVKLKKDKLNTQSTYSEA
MEX-5 binding: C. elegans MEX-5 TCR-2 RNA binding activity; Q9XUB2; MEX-5/FITC-TCR2 RNA binding, fluorescence polarization; active compounds read low; activity score (negative = inhibition of binding), % at 10 µM; actives 0.38% (n = 300,000); AID 1832;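 active means inhibition past about -25% in most replicates, and total fluorescence under double the plate's negative control median, limit read from the data; inconclusive means replicates evenly split on the limit, or fluorescence at least double controls; inactive means too little inhibition in most replicates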;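 further: 0% = DMSO and -100% = 5 µM competing unlabeled TCR2 RNA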
DNA FID counter: counter-screen for HCV NS3 helicase inhibitors: DNA intercalator displacement; DNA fluorescent intercalator displacement, fluorescence; inhibition, % at 7.9 µM; actives 0.17% (n = 290,000); in the data active means inhibition above about 37%;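 further: 0% = vehicle and 100% = reference compound; higher means more ethidium bromide displaced from hairpin DNA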
* marks the source's active call; other numbers are inactive results; ? = inconclusive; . = not tested or not shown. Hits are enriched below; roughly 1.5% of the tested compounds scored in any of these assays.

SMILES	HCV core dimer	NRP1-CendR mod	MEX-5 binding	DNA FID counter
Cc1ccc(C(=O)OCC(=O)c2ccc(Cl)s2)s1	4	34*	1	-3
O=C1CCC(C(=O)Nc2cccc(S(=O)(=O)Nc3ccccc3F)c2)=NN1	.	0	.	.
CO/N=C/NC(=O)c1c(OC)ccnc1Oc1ccccc1	3	26*	-3	-3
CCc1nnc(SCC(=O)Nc2ccc3c(c2)OCO3)n1CC	13	28*	-1	-5
CCOc1ccc2nc(N(CCCN(C)C)C(=O)c3ccc4c(c3)CCCC4)sc2c1	-4	-1	1	39*
N#Cc1ccsc1NC(=O)COc1ccc(-c2nnco2)cc1	96*	-34	-3	-2
Cc1cc(C)n(C2CC(=O)N(c3cc(Cl)cc(Cl)c3)C2=O)n1 (stereo unspecified)	1	35*	-1	-13
CCNc1ccc2noc3c2c1C(=O)c1ccccc1-3	-125	126	?	12
Clc1ccccc1-c1ccc2ncnc(NCc3ccc4c(c3)OCO4)c2c1	.	22*	.	.
Cc1ccc(-c2csc3ncnc(OCC(=O)NC(=O)NCc4ccco4)c23)cc1	49*	-16	2	-17
Cc1ccc2c(CC(=O)OCc3cc(=O)n4c(n3)sc3ccccc34)coc2c1	90*	1	2	-2
CN(CCC#N)C(=O)COC(=O)c1c2c(nc3ccccc13)/C(=C/c1ccco1)CC2	53*	-52	-24	-12
COc1ccc(NC(=O)c2nc[nH]c2C(=O)N(C)CCO)cc1	.	4	.	.
CNc1c(N)n(Cc2ccccc2)c(=O)[nH]c1=O	-6	3	-32*	-5
CCOC(=O)c1c(NC(=O)CSc2nnnn2-c2ccccc2OCC)sc2c1CC(C)(C)NC2(C)C	-1	3	0	.
CN1CC=C2C(C#N)=C(N)C(C#N)(C#N)C(c3cccc(Cl)c3Cl)C2C1 (stereo unspecified)	3	17	-29*	-3
CCOC(=O)[C@]12CCCC=C1N(Cc1ccccc1)C(=O)[C@H](CC(=O)N1CCCC1)C2	.	-3	.	.
CN(NC(=O)Nc1ccc(Cl)cc1)c1c(Cl)c(Cl)nn1C	5	20*	-3	-5
Cc1nc2ccccc2c2oc(C(=O)Nc3ccc(C(C)C)cc3)cc12	-4	-8	1	-21
CCOC(=O)C1(C)CCCN(C(=O)c2ccccc2OC(F)(F)F)C1 (stereo unspecified)	.	9	.	.
COCCN(C(=O)CN1CCc2ccccc21)c1c(N)n(Cc2ccccc2)c(=O)[nH]c1=O	.	-74	.	.
CC1(c2nnc(-c3ccc(Cl)cc3)o2)CC(c2cccc(Cl)c2)=NO1 (stereo unspecified)	6	25*	1	.
CCC(=O)Nc1sc2c(c1C(N)=O)CCN(Cc1ccccc1)C2	-8	-3	-8	-7
CCCCOc1ccc2c(c1)/C(=C(\C(Cl)=C(Cl)Cl)[N+](=O)[O-])N2	18	-44	-59*	6
CCN(CC)C(=O)C1=C(C)N(CCC2=CCCCC2)C(=O)C(CC(=O)NC2CCCC2)C1 (stereo unspecified)	.	-12	.	.
SMILES	HCV core dimer	NRP1-CendR mod	MEX-5 binding	DNA FID counter
CN1CCN(c2ccc3c(c2)OC[C@@H](Cc2ccccc2)NS3(=O)=O)CC1	.	7	.	.
COc1ccc(CC(N)c2csc(NC(=O)C(c3ccccc3)c3ccccc3)n2)cc1 (stereo unspecified)	.	-18	.	.
CCOc1ccc(N=C2SC(C(=O)Nc3ccccc3C#N)C(N)=C2C(=O)Nc2ccc(Cl)cc2)cc1 (stereo unspecified)	55*	-5	2	2
COc1ccc(C(C)(O)c2nc(-c3ccncc3)cs2)cc1 (stereo unspecified)	.	-1	.	.
Cn1c2ccccc2c2c(C(=O)N3CCN(c4ccccn4)CC3)cn(C3CCCC3)c(=O)c21	9	38*	3	-36
CCCN(CCC)C(=O)Cn1c(=O)c2sccc2n2c(=S)sc(-c3ccccc3)c12	-1	42*	-8	-2
N/C(CSc1ccc(Cl)cc1)=N\S(=O)(=O)c1ccc(Cl)cc1	-7	29*	.	-15
C#CCOCCOCCOCCNc1nc(N2CCN(C(=O)[C@H]([C@@H](C)CC)n3cc([C@@H](N)CO)nn3)CC2)nc(N2CCN(C(=O)[C@H](CCCCN)n3cc([C@@H](N)CO)nn3)CC2)n1	.	-1	.	.
CCOC(=O)c1nn(-c2ccccc2C)c2nc(-c3ccc(C)cc3)c(C#N)c(=O)n12	27	24	1	-3
O=c1c2cccc3c2c(nn1CN1CCOCC1)-c1ccccc1-3	5	-1	-4	-3
COc1cc2cc(Br)cc(Br)c2nc1C	63*	-19	3	-4
CC(C)(C)n1cnc2cc(NS(=O)(=O)c3ccccc3)ccc21	-2	23*	1	-11
CC1(C(=O)NS(=O)(=O)c2ccc(C#N)cc2)CCN1C(=O)Cc1cc(F)ccc1F (stereo unspecified)	.	-2	.	.
COc1ccc(C=C2C(=O)OC(C)(C)OC2=O)cc1OC	-12	-12	-50*	2
C/C=C/c1cccc(-c2nc(C(=O)NC3CCC3)cc3c2[C@H](CCO)N(S(=O)C(C)(C)C)C3)c1 (stereo partly specified)	.	-17	.	.
COCCCNC(=S)N1CCN(Cc2ccc3c(c2)OCO3)CC1	0	21*	2	0
OCC[C@@H]1C[C@H](O)[C@@H](O)[C@]2(OCCc3cc(Cl)ccc32)O1	.	13	.	.
N=c1c2c(-c3ccccc3)c(-c3ccccc3)n(Cc3ccco3)c2ncn1Cc1ccccc1	1	2	4	10
Oc1cccc(C(O)CNCc2ccc(-c3ccccc3)cc2)c1 (stereo unspecified)	-4	28*	-1	7
CCOC(=O)c1c(NC(=O)COc2ccccc2C#N)sc2c1CC(C)(C)NC2(C)C	1	22*	-2	25
CCOC(=O)[C@H]1[C@H]2COc3cc(OC)ccc3[C@@H]2N2C(=O)c3ccc(C)cc3NC(=O)[C@@]12C	8	-1	.	.
O=C(COC(=O)COc1ccccc1)NCc1ccco1	1	20	-2	.
Cc1ccnc(NC(c2ccccc2)c2ccc3cccnc3c2O)c1 (stereo unspecified)	.	33*	.	.
FC(F)(F)C1CC(c2cccs2)Nc2ncnn21 (stereo unspecified)	-5	30*	-3	4
CC1(C)Cc2c(sc(NC(=O)c3ccc(C(=O)c4ccccc4)cc3)c2C(N)=O)C(C)(C)N1	-2	-7	-7	37*
SMILES	HCV core dimer	NRP1-CendR mod	MEX-5 binding	DNA FID counter
O=C1c2cccc3c(N4CCCCC4)ccc(c23)C(=O)N1c1ccc(O)cc1	18	133	?	-2
Cc1cc(Cl)ccc1OCC(=O)NNC(=O)C1CCCO1 (stereo unspecified)	1	25*	1	-3
O=C1c2ccccc2C(c2nnnn2Cc2ccccc2)N1Cc1cccs1 (stereo unspecified)	.	2	.	.
O=C1C(Nc2ccc(O)cc2)=C/C(=N/S(=O)(=O)c2cccs2)c2ccccc21	.	20	-16	8
CCOc1ccc(CN(C)C(=O)c2cccc(S(=O)(=O)Nc3ccccc3OC)c2)cc1OC	.	-16	.	.
COc1cccc(NC(=O)CSc2ccc3nnc(CCNC(=O)c4ccccc4)n3n2)c1	-15	20*	-1	-31
